For 13 compounds, viability, differential viability (reversal) and inhibition results are on record in PubChem BioAssay.

A short description of assay [1]: reduced viability of SK-BR-3 breast cancer cells – cell-based, 24 h, human, pilot screen (AID 572;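 active means viability at or below 10% of carrier control in both of two separate runs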;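 further: compound exposure lasted between 18 and 24 h rather than exactly 24 h; 100% = carrier-treated control wells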). To be noted: SK-BR-3 viability, CellTiter-Glo luminescence, at 10 µM, stronger effect = lower value. (Cellular ATP, detected with luciferase, serves as a proxy for viable cell number.)
A short description of assay [2]: HUVEC growth inhibition – cell-based, human, primary screen (AID 575;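 active means viability at or below 30% in both replicate assays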;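 further: 100% = median of untreated cell wells with 0.1% DMSO on each plate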). To be noted: HUVEC proliferation, CellTiter-Glo luminescence, 72 h; at 10 µM; stronger effect = lower value. The essentials: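 material = primary HUVEC, no more than 12 passages | input = 1250 cells per well | controls = vehicle and MePR control wells | measured by = CTG luminescence | times = 72 h compound incubation | format = collagen-coated 384-well format | read-out = % viability vs DMSO wells | doses = single 10 µM dose, 0.1% DMSO, from 5x medium stock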

Assay [3] is described as follows: H69AR cell proliferation blockers – human, duplicate replicates, primary screen (AID 580;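 active means viability at or under a set limit in both replicates, limit being median viability minus 3 SD, cut at about 48% in these data, passing the limit was not always enough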;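 further: 100% = mean luminescence of untreated wells and 0% = no signal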). Particulars: H69AR lung tumor cells viability, ATP luminescence, 72 h; at 10 µM; stronger effect = lower value.
Assay [4] can be described thus: MRP1 drug-resistance reversers in H69AR cells – cell-based, doxorubicin co-treatment, pilot screen (AID 601). Particulars: CellTiter-Glo, 72 h, at 10 µM; for differential viability (reversal): stronger effect = higher value.
Assay [5] is described as follows: yeast transport mutant growth inhibition pilot in 384-well plates, post-Golgi transport modulator project (AID 636; in the data active means inhibition above about 31%). Particulars: absorbance 615 nm, about 18 h, stronger effect = higher value.
The nature of assay [6]: growth suppression of yeast trafficking mutant, preliminary HTS, modulators of trafficking downstream of Golgi apparatus project, 1536-format plate, OD 615 nm (AID 637; in the data active means inhibition above about 30%). To be noted: yeast transport mutant growth, absorbance 615 nm, 18 h; stronger effect = higher value.
Where [7] appears, read: H69AR cells + 2 uM doxorubicin, measured here: viability with 2 uM doxorubicin, stronger effect = lower value.
Setting [8] is: H69AR cells, compound alone cytotoxicity.

Several values for one entry are separate records, joined by “and”; a condition that tells them apart may be missing. Equal values may be shown once. Activity calls are given as the source filed them.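 How the source made its calls, unless noted: active means viability loss from added drug above about 55%, and viability with drug at most 40%, in both replicates (limit read from the data, passing the limit was not always enough); inconclusive means both conditions met in only one replicate; inactive means neither replicate meets both conditions.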

As a reminder, the viability is a read-out of living cells in per cent, often relative to untreated cells. As a reminder, the inhibition is the drop in the measured response relative to a control, in per cent. `CN(C)C(=O)Oc1cccc([N+](C)(C)C)c1`: the viability in assay [1] was 62% (inactive) and 92% (inactive); in assay [2], 97.5% (inactive) and 92% (inactive); in assay [3], 94.7% (inactive) and 120% (inactive); in assay [4] (setting [7]) it was 96.6% and 103%; in assay [4] (setting [8]), 94.7% and 120%. In addition, the differential viability (reversal) in assay [4] (H69AR cells + 2 uM doxorubicin) is -1.94% (inactive) and 17.4% (inactive). The inhibition in assay [5] was -5.06% (inactive) and -2.21% (inactive); in assay [6], -4% (inactive) and -5.83% (inactive).

Regarding `O=C(Cn1cnc2c(cnn2-c2ccccc2)c1=O)NCCc1ccccc1`, the viability in assay [1] was 102% (inactive); in assay [2], 91.6% (inactive); in assay [3], 91.8% (inactive); in assay [4] (setting [7]) it was 90.8%; in assay [4] (setting [8]) it was 91.8%. The differential viability (reversal) in assay [4] (H69AR cells + 2 uM doxorubicin) was 0.99% (inactive). Moreover, the inhibition in assay [5] was -4.68% (inactive); in assay [6], -5.74% (inactive).

Turning to `CCOc1ccc(-c2nc(N)ncc2-c2ccccc2)c(O)c1`, the viability in assay [1] is 136% (inactive); in assay [2] it was 95.3% (inactive); in assay [3] it was 65.3% (inactive); in assay [4] (setting [7]) it was 79.6%; in assay [4] (setting [8]) it was 65.3%. In addition, the differential viability (reversal) in assay [4] (H69AR cells + 2 uM doxorubicin) is -14.3% (inactive). Also, the inhibition was -5.95% (inactive) in assay [5] and -8.1% (inactive) in assay [6].

In the case of `CCn1c(=O)c2cc(S(=O)(=O)NCc3ccccc3)ccc2n(CC)c1=O`, the viability in assay [1] was 93% (inactive); in assay [2], 62.8% (inactive); in assay [3] it was 19.4% (active); in assay [4] (setting [7]), 96.5%; in assay [4] (setting [8]), 19.4%. For the same compound, the differential viability (reversal) in assay [4] (H69AR cells + 2 uM doxorubicin) is -77.1% (inactive). The inhibition in assay [5] was -1.3% (inactive); in assay [6], 18.7% (inactive).

With `Cc1cnc(NC(=O)CSc2nnc(-c3ccccc3)n2Cc2ccccc2)s1`, the viability in assay [1] was 99% (inactive); in assay [2] it was 82.5% (inactive); in assay [3], 90.2% (inactive); in assay [4] (setting [7]) it was 85.8%; in assay [4] (setting [8]), 90.2%. Further, in assay [4] (H69AR cells + 2 uM doxorubicin), the differential viability (reversal) is 4.35% (inactive). The figures for the inhibition in assay [5] and in assay [6] were 0.55% (inactive) and 13.3% (inactive), respectively.

Take `CC(C)CC(c1nnnn1C(C)(C)C)N1CCN(C2CCCC2)CC1` (centres undefined): the viability was 101% (inactive) in assay [1]; 96.6% (inactive) in assay [2]; 95.2% (inactive) in assay [3]; 84.8% in assay [4] (setting [7]); 95.2% in assay [4] (setting [8]). Moreover, the differential viability (reversal) in assay [4] (H69AR cells + 2 uM doxorubicin) is 10.4% (inactive). Also, the values for the inhibition in assay [5] and in assay [6] were -7.33% (inactive) and 2.91% (inactive), respectively.

For the compound `Cc1cccc(NC(=O)CSc2nnc(-c3ccccc3C)o2)c1`, the viability was 87% (inactive) in assay [1]; 107% (inactive) in assay [2]; 75.4% (inactive) in assay [3]; 72% in assay [4] (setting [7]); 75.4% in assay [4] (setting [8]). For the same compound, in assay [4] (H69AR cells + 2 uM doxorubicin), the differential viability (reversal) is 3.35% (inactive). Besides, the inhibition in assay [5] was -5.95% (inactive); in assay [6], -7.27% (inactive).

For the compound `COc1cc(C)c(Br)cc1S(=O)(=O)N1CCOCC1`, the viability in assay [1] is 84% (inactive); in assay [2], 99.6% (inactive); in assay [3], 100% (inactive); in assay [4] (setting [7]), 86%; in assay [4] (setting [8]), 100%. Further, the differential viability (reversal) in assay [4] (H69AR cells + 2 uM doxorubicin) is 14.5% (inactive). In addition, the inhibition in assay [5] was -5.48% (inactive); in assay [6] it was -0.18% (inactive).

`CCOc1ccccc1NC(=O)CN(C)S(=O)(=O)c1cccc2nsnc12`: the viability was 104% (inactive) in assay [1]; 91.1% (inactive) in assay [2]; 84% (inactive) in assay [3]; 85.1% in assay [4] (setting [7]); 84% in assay [4] (setting [8]). In addition, the differential viability (reversal) in assay [4] (H69AR cells + 2 uM doxorubicin) is -1.12% (inactive). The inhibition in assay [5] was -6.76% (inactive); in assay [6], 0.73% (inactive).

As for `COCC(=O)N(C)c1nnc(-c2ccccn2)s1`, the viability in assay [1] was 83% (inactive); in assay [2], 111% (inactive); in assay [3], 105% (inactive); in assay [4] (setting [7]), 91.3%; in assay [4] (setting [8]), 105%. Moreover, the differential viability (reversal) in assay [4] (H69AR cells + 2 uM doxorubicin) is 13.6% (inactive). For the same compound, the results for the inhibition in assay [5] and in assay [6] were -2.57% (inactive) and -1.09% (inactive), respectively.

Take `COc1ccccc1N(CC(=O)NC1CCCC1)C(=O)c1csnn1`: the viability in assay [1] was 97% (inactive); in assay [2], 89.7% (inactive); in assay [3], 90% (inactive); in assay [4] (setting [7]) it was 57.5%; in assay [4] (setting [8]), 90%. Besides, in assay [4] (H69AR cells + 2 uM doxorubicin), the differential viability (reversal) was 32.5% (inactive). Besides, the figures for the inhibition in assay [5] and in assay [6] were -1.47% (inactive) and -8.36% (inactive), respectively.

Take `CCOc1ccccc1C1N(c2ccc(F)cc2)C(=O)C2CCCN21` (centres undefined): the viability is 109% (inactive) in assay [1]; 111% (inactive) in assay [2]; 99% (inactive) in assay [3]; 79.8% in assay [4] (setting [7]); 99% in assay [4] (setting [8]). In addition, the differential viability (reversal) in assay [4] (H69AR cells + 2 uM doxorubicin) was 19.2% (inactive). Also, the inhibition was -4.4% (inactive) in assay [5] and 2.18% (inactive) in assay [6].

As to `Nc1cc(N)nc(SCc2ccccc2)n1`, the viability in assay [1] was 94% (inactive); in assay [2], 90.8% (inactive); in assay [3] it was 85.6% (inactive); in assay [4] (setting [7]), 92.4%; in assay [4] (setting [8]), 85.6%. Besides, the differential viability (reversal) in assay [4] (H69AR cells + 2 uM doxorubicin) was -6.86% (inactive). The inhibition in assay [5] was -0.68% (inactive); in assay [6], 9.27% (inactive).
